Activity calls are given as the source filed them. The rule behind the calls is not given here.
Experiments:
A549 = assay: Antiproliferative activity against human A549 cells […] by microculture tetrazolium assay; format: functional, cell-based
Procedure, shortened: (§1)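 Tumor cells (ATCC) grown in RPMI 1640 with 10% fetal calf serum, 2 mM L-glutamine, penicillin/streptomycin, 10 mM HEPES pH 7.4. Continuous exposure to graded concentrations for four doubling times, then MTT added and incubated 4 h at 37 °C. Formazan dissolved in DMSO, optical density read. IC50 = concentration reducing OD by 50% versus untreated controls.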

DU-145 = assay: Antiproliferative activity against human DU145 cells […] by microculture tetrazolium assay; format: functional, cell-based; procedure, shortened: as §1
Homo sapiens [1] = organism: Homo sapiens; assay: Binding affinity to DNA assessed as melting temperature
HT-29 = assay: Antiproliferative activity against human HT29 cells […] by microculture tetrazolium assay; format: functional, cell-based; procedure, shortened: as §1
[2] = biological target: T1, Serine/threonine-protein kinase Chk1 (Homo sapiens) (UniProt O14757); assay: Inhibition of human Chk1 at 10 uM
T1 sequence (whole entry): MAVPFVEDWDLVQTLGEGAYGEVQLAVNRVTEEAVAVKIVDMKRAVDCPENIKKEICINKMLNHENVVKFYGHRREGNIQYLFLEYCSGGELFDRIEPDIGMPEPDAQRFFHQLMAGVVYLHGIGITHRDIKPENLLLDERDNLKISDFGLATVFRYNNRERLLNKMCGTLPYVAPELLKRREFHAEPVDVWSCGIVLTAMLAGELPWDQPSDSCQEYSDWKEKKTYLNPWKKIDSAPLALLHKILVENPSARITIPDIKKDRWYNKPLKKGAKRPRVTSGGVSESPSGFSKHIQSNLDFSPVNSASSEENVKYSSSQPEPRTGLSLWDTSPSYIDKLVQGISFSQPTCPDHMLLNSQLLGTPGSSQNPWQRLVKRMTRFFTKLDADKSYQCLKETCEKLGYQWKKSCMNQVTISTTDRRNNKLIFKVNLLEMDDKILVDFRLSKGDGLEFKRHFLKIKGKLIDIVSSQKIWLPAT
Procedure, shortened: (§2)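 Chk1 from a commercial source or purified as GST–Chk1 from baculovirus-infected Sf9 cells. Assay based on a published method. Percent inhibition determined at 10 µM; IC50 determined for selected compounds.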

[3] = biological target: T2, DNA topoisomerase 1 (Homo sapiens) (UniProt P11387); assay: Inhibition of topoisomerase 1
T2 sequence (whole entry): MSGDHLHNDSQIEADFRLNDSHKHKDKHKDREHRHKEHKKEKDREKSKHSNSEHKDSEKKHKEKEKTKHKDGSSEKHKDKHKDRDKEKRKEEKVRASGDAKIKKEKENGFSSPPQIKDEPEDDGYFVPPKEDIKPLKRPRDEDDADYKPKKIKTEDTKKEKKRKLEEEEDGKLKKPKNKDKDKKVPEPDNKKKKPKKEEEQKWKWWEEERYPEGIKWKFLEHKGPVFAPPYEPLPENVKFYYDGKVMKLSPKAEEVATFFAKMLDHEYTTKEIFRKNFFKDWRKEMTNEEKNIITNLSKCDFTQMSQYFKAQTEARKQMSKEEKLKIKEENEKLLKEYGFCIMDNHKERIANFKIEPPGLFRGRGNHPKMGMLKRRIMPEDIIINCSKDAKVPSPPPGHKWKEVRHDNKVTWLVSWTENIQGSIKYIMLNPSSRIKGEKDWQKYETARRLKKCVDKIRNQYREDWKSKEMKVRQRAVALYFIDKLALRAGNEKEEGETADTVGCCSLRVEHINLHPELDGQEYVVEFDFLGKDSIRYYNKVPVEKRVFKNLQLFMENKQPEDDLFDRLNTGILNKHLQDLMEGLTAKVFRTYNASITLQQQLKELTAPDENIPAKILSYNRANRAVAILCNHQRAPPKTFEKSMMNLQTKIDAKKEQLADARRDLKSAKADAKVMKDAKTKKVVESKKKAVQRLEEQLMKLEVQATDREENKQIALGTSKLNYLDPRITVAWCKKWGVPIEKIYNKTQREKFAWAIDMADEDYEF

[4] = biological target: T2, DNA topoisomerase 1 (Homo sapiens); assay: Inhibition of topoisomerase 1 upto 50 uM
Procedure, shortened: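 DNA relaxation and DNA cleavage assays with topoisomerase I, run following published procedures, with compounds up to 50 µM.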

L1210 = assay: Antiproliferative activity against mouse L1210 cells […] by microculture tetrazolium assay; format: functional, cell-based; procedure, shortened: as §1
[5] = biological target: T3, Serine/threonine-protein kinase Chk1 (Homo sapiens, UniProt O14757); assay: Inhibition of human Chk1; procedure, shortened: as §2
T3 sequence (O14757 whole entry): T1 sequence (whole entry)

[6] = biological target: Proto-oncogene tyrosine-protein kinase Src (Homo sapiens) (UniProt P12931); assay: Inhibition of Src tyrosine kinase at 1 uM after 20 mins
Proto-oncogene tyrosine-protein kinase Src (Homo sapiens), sequence (P12931 2-536 limits assumed): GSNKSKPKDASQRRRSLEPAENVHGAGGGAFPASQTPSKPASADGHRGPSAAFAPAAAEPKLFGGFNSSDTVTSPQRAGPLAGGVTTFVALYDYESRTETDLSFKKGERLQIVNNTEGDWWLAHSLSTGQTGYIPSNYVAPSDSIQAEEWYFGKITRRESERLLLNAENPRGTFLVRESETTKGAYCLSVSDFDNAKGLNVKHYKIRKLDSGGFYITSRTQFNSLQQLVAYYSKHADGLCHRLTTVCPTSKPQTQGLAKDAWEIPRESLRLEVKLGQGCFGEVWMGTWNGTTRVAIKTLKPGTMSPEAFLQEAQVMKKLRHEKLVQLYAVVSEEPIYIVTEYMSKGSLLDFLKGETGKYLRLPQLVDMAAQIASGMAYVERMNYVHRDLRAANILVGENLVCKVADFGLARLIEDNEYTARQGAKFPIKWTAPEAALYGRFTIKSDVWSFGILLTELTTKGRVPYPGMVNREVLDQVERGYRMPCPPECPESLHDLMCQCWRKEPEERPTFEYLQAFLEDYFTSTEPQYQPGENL

Homo sapiens [7] = organism: Homo sapiens; assay: Inhibition of CAMK2 at 1 uM
Procedure, shortened: (§3)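 Single-concentration (1 µM) inhibition profiling carried out through a commercial kinase profiler screening service.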

[8] = biological target: T1, Serine/threonine-protein kinase Chk1 (Homo sapiens); assay: Inhibition of Chk1 at 1 uM
Homo sapiens [9] = organism: Homo sapiens; assay: Inhibition of CK1 at 1 uM; procedure, shortened: as §3
Homo sapiens [10] = organism: Homo sapiens; assay: Inhibition of GSK3 at 1 uM; procedure, shortened: as §3
[11] = biological target: Protein kinase C beta type (Homo sapiens) (UniProt P05771); assay: Inhibition of PKCbeta at 1 uM; procedure, shortened: as §3
Protein kinase C beta type (Homo sapiens), sequence (P05771 2-671 limits assumed): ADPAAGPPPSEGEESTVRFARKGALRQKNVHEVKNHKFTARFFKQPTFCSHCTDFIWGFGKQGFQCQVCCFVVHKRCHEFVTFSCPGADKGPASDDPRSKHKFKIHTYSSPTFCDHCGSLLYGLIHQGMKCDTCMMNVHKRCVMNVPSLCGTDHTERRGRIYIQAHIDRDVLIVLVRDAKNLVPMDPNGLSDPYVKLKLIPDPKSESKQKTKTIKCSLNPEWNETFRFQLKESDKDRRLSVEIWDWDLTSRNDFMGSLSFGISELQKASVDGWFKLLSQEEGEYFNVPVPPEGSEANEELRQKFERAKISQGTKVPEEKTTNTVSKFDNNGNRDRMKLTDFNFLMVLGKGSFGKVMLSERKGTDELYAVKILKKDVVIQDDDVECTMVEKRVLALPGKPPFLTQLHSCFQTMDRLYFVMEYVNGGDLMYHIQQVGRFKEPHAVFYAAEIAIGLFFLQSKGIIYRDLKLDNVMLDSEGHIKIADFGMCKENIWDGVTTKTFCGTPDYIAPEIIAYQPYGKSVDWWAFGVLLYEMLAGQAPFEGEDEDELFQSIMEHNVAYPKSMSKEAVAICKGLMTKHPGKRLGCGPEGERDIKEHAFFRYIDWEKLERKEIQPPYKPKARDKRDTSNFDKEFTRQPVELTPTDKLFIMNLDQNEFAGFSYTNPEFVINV

[12] = biological target: AMP-activated protein kinase, AMPK (Homo sapiens) (UniProt P54646+O43741+P54619+Q9UGJ0+Q9Y478+Q13131+Q9UGI9); assay: Inhibition of AMPK at 1 uM; format: protein-complex assay; procedure, shortened: as §3
Homo sapiens [13] = organism: Homo sapiens; assay: Inhibition of PKA at 1 uM; procedure, shortened: as §3
[14] = biological target: MAP kinase-activated protein kinase 2 (Homo sapiens) (UniProt P49137); assay: Inhibition of MAPKAPK2 at 1 uM; procedure, shortened: as §3
MAP kinase-activated protein kinase 2 (Homo sapiens), sequence (P49137 whole entry, looked up): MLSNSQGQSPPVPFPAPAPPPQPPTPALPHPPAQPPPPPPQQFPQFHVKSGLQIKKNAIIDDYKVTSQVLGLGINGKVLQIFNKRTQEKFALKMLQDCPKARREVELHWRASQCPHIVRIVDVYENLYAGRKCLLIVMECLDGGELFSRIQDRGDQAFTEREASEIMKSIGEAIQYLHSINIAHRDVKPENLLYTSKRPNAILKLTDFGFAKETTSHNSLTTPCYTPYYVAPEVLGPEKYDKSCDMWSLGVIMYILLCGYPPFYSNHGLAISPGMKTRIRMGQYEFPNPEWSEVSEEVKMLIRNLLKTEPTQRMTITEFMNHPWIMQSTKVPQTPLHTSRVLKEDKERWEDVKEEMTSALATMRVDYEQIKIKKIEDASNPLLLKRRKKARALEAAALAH

Homo sapiens [15] = organism: Homo sapiens; assay: Inhibition of FGFR3 at 1 uM; procedure, shortened: as §3
[16] = biological target: Tyrosine-protein kinase Lck (Homo sapiens) (UniProt P06239); assay: Inhibition of LCK at 1 uM; procedure, shortened: as §3
Tyrosine-protein kinase Lck (Homo sapiens), sequence (P06239 2-509 limits assumed): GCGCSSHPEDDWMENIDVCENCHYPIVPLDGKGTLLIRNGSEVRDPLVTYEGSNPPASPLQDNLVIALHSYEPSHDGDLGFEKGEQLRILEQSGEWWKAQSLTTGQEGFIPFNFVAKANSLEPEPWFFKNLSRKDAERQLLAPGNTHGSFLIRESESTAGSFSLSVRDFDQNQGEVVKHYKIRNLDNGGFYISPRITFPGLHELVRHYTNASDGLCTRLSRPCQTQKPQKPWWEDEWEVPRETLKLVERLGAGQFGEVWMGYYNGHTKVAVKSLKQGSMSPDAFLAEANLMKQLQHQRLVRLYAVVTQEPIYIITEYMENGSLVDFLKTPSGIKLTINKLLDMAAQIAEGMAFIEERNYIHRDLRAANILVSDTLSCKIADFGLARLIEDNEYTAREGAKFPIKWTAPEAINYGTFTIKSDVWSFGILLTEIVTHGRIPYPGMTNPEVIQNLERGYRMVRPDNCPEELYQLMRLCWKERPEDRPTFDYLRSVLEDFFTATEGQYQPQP

[17] = biological target: T4, Protein kinase C epsilon type (Homo sapiens) (UniProt Q02156); assay: Inhibition of PKCepsilon at 1 uM; procedure, shortened: as §3
T4 sequence (whole entry): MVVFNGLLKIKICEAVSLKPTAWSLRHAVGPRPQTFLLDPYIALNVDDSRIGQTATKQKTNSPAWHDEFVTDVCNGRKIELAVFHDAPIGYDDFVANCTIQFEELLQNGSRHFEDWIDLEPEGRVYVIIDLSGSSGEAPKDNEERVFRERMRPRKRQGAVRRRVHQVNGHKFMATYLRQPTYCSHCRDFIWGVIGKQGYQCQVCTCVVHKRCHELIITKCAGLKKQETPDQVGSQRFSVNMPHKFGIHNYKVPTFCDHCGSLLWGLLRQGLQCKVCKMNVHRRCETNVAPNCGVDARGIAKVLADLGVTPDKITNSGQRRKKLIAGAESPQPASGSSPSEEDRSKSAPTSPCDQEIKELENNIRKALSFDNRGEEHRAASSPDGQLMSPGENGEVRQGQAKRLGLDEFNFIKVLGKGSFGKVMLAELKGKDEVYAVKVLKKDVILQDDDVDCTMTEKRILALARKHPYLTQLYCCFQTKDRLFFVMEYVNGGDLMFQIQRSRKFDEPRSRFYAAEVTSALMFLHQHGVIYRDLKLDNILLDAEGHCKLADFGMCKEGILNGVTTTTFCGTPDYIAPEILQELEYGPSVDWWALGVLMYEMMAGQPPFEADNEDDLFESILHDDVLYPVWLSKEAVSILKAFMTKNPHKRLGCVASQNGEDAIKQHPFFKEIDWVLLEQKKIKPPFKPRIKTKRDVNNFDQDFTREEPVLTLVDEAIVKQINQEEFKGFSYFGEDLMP

[18] = biological target: Ribosomal protein S6 kinase beta-1 (Homo sapiens) (UniProt P23443); assay: Inhibition of P70S6K at 1 uM; procedure, shortened: as §3
Ribosomal protein S6 kinase beta-1 (Homo sapiens), sequence (P23443 whole entry, looked up): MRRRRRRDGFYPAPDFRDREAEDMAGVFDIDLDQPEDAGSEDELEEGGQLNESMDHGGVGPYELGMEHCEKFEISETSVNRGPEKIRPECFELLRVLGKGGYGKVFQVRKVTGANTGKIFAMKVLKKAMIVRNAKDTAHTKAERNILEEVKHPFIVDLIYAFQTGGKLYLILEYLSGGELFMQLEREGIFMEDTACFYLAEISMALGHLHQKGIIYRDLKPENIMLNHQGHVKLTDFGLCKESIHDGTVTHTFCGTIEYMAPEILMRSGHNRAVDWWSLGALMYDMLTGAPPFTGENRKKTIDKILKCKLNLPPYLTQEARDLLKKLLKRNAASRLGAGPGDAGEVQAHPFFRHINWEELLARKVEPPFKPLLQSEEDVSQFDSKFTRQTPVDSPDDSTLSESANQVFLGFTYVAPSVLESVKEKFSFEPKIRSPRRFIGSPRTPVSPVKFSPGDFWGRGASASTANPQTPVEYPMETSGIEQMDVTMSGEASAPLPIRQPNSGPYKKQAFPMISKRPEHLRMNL

[19] = biological target: Protein kinase C alpha type (Homo sapiens) (UniProt P17252); assay: Inhibition of PKCalpha at 1 uM; procedure, shortened: as §3
[20] = biological target: Mitogen-activated protein kinase 1 (Homo sapiens) (UniProt P28482); assay: Inhibition of MAPK1 at 1 uM; procedure, shortened: as §3
Mitogen-activated protein kinase 1 (Homo sapiens), sequence (P28482 whole entry): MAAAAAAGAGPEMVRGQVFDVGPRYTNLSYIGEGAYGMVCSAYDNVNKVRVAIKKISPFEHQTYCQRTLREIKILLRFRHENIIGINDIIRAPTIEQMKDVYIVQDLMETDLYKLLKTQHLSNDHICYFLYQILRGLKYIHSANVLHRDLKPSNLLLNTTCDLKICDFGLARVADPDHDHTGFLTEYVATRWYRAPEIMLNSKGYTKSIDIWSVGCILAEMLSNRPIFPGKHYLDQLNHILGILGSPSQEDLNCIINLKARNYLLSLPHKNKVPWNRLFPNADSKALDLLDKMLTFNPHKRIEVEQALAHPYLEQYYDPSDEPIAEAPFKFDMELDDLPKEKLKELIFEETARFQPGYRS

[21] = biological target: Cyclin-dependent kinase 2 (Homo sapiens) (UniProt P24941); assay: Inhibition of CDK2/cyclin A at 1 uM; procedure, shortened: as §3

Row | SMILES | IC50 (A549) | IC50 (DU-145) | Activity (Homo sapiens [1]) | IC50 (HT-29) | inhibition [2] | Activity [3] | Activity [4] | IC50 (L1210) | IC50 [5] | other results
1 | CN1C(=O)c2c(n3ccnc3c3[nH]c4ncccc4c23)C1=O | 35.6 µM | 7.4 µM |  | 30.6 µM | 36.1% | inactive | inactive | 43.5 µM |  | 
2 | O=C1NC(=O)c2c1c1[nH]cnc1c1[nH]c3ccccc3c21 [GRANULATIMIDE] | 11.4 µM | 2.8 µM |  |  | 93.9% |  |  |  | 0.08 µM | 
3 | O=C1NC(=O)c2c1c1c3cc(OCc4ccccc4)ccc3[nH]c1c1cccn21 | 23.2 µM |  |  | 13.7 µM | 54.8% |  |  | 27 µM | 0.64 µM | 
4 | O=C1NC(=O)c2c1c1c3ccccc3[nH]c1n1cncc21 [ISOGRANULATIMIDE] | 18.1 µM | 13.1 µM |  |  |  |  |  |  | 0.44 µM | 
5 | CN1C(=O)c2c(n3cccc3c3[nH]c4ccc(Br)cc4c23)C1=O | 67 µM | > 100 µM |  | 88.3 µM | 7.1% |  |  | 48.7 µM |  | 
6 | CN1C(=O)c2c(n3cncc3c3c2c2cccnc2n3[C@@H]2O[C@H](CO)[C@@H](O)[C@H](O)[C@H]2O)C1=O | 78.5 µM | 56.1 µM |  | 52.5 µM | 15.1% |  |  | > 100 µM |  | 
7 | CN1C(=O)c2c(n3ccnc3c3c2c2cccnc2n3[C@@H]2O[C@H](CO)[C@@H](O)[C@H](O)[C@H]2O)C1=O | 128 µM | 64.8 µM | inactive | 53 µM | 10.7% | inactive | inactive | > 100 µM |  | 
8 | CN1C(=O)c2c(n3cncc3c3[nH]c4ncccc4c23)C1=O | 7.4 µM | 13.5 µM |  | 9.7 µM | 11.6% |  |  | 8.8 µM |  | 

More lines, main results first:

Row | IC50 (A549) | IC50 (DU-145) | Activity (Homo sapiens [1]) | IC50 (HT-29) | inhibition [2] | Activity [3] | Activity [4] | IC50 (L1210) | IC50 [5] | SMILES | other results
9 | 20 µM | 22.7 µM | inactive | 35.9 µM | 10.3% | inactive | inactive | 42.7 µM |  | CN1C(=O)c2c(n3cccc3c3[nH]c4ccc(OCc5ccccc5)cc4c23)C1=O | 
10 | 19.7 µM | 4.6 µM |  | 17.1 µM | 76.6% |  |  | 29.2 µM | 3.6 µM | O=C1NC(=O)c2c1c1c3cccnc3[nH]c1c1cccn21 | 
11 | 16.1 µM | 15.1 µM |  | 27.8 µM | 95.8% |  |  | 4.5 µM | 0.016 µM | O=C1NC(=O)c2c1c1c3cc(O)ccc3[nH]c1c1cccn21 | inhibition [6]: 1.2%
12 | 68.3 µM |  | inactive | 63.2 µM | 55.6% | inactive | inactive | 41.2 µM |  | CN1C(=O)c2c(n3cccc3c3[nH]c4ccc(Cl)cc4c23)C1=O | 
13 | 8.8 µM |  |  | 26.5 µM | 54.1% |  |  | 5.4 µM |  | CN1C(=O)c2c(n3cccc3c3[nH]c4ccc(O)cc4c23)C1=O | 
14 | 2 µM | 1.4 µM | inactive | 3.3 µM | 85% | inactive | inactive | 3.1 µM | 0.024 µM | O=C1NC(=O)c2c1c1c3ccccc3[nH]c1c1cccn21 | inhibition [6]: 32.5%
15 | 47.1 µM | 1.9 µM | inactive | 5.9 µM | 43.1% | inactive | inactive | 4.9 µM |  | CN1C(=O)c2c(c3c4ccccc4[nH]c3c3cc[nH]c23)C1=O | 
16 | 20.9 µM | 21.7 µM |  | 29 µM | 87.9% |  |  | 12.5 µM | 0.066 µM | O=C1NC(=O)c2c1c1c3cc(Br)ccc3[nH]c1c1cccn21 | % activity (Homo sapiens [7]): 55%; inhibition [6]: 22.3%; % activity [8]: 14%; % activity (Homo sapiens [9]): 104%; % activity (Homo sapiens [10]): 44%; % activity [11]: 98%; % activity [12]: 46%; % activity (Homo sapiens [13]): 103%; % activity [14]: 99%; % activity (Homo sapiens [15]): 50%; % activity [16]: 91%; % activity [17]: 90%; % activity [18]: 26%; % activity [19]: 85%; % activity [20]: 88%; % activity [21]: 88%
17 | > 100 µM | 1.2 µM | inactive | > 100 µM |  | inactive | inactive | 33 µM |  | CN1C(=O)c2c(n3cccc3c3[nH]c4ccccc4c23)C1=O | 
18 | 28.9 µM | 27.4 µM | inactive | 30.4 µM | 95.4% | inactive | inactive | 14.7 µM | 0.089 µM | O=C1NC(=O)c2c1c1c3cc(Cl)ccc3[nH]c1c1cccn21 | % activity (Homo sapiens [7]): 40%; inhibition [6]: 22.1%; % activity [8]: 6%; % activity (Homo sapiens [9]): 94%; % activity (Homo sapiens [10]): 39%; % activity [11]: 79%; % activity [12]: 29%; % activity (Homo sapiens [13]): 98%; % activity [14]: 75%; % activity (Homo sapiens [15]): 32%; % activity [16]: 92%; % activity [17]: 86%; % activity [18]: 51%; % activity [19]: 75%; % activity [20]: 98%; % activity [21]: 69%

From ChEMBL document CHEMBL1149629 (Bioorg Med Chem, 2007)
